Data taken from PMC2606940 (The Journal of General Physiology, 2009).
Substitutions are numbered along the chain they refer to. Read-outs that look alike come from different tables or passages of the source.

Key:
CLC-0 E166Q mutant = molecular target: T1, CLC-0 E166Q mutant (Torpedo marmorata, UniProt P21564, C212S/E166Q); assay type: cell-based
T1 sequence (P21564 1-805 E166Q/C212S): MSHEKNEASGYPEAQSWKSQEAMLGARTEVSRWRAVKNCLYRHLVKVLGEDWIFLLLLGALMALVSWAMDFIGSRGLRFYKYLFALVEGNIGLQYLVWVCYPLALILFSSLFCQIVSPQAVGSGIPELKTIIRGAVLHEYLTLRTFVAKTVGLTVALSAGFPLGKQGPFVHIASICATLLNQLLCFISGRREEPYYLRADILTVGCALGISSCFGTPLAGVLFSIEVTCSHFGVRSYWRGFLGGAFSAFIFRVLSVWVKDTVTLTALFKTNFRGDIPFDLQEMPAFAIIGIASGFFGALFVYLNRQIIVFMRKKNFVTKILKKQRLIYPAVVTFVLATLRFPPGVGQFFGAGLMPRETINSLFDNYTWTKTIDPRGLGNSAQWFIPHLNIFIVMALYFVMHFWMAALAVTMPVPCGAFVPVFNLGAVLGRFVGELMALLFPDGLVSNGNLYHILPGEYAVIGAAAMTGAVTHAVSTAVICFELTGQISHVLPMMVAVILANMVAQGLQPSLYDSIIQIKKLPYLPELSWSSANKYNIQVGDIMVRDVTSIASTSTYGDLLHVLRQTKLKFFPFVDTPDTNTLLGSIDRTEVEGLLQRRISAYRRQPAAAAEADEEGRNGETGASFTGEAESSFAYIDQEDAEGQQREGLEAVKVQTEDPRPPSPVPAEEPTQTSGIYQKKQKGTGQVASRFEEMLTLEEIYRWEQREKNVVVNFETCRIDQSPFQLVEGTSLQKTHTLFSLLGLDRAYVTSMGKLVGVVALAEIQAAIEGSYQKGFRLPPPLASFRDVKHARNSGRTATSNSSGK
Method in brief: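 HEK293 cells expressed C212S-background CLC-0 mutants and were recorded 1–3 d post-transfection as inside-out patches in symmetrical 130 mM NaCl, 10 mM HEPES, pH 7.4. CPA, fatty acids or alkyl sulfates flowed continuously on the cytoplasmic side. C10–C12 compounds were diluted into bath solution from 10 mM DMSO stocks. Test steps ran from +80 to −160 mV after a +80 mV prepulse. Steady-state current was normalized to the mean of pre- and post-blocker controls, and a Langmuir K1/2 was taken at each voltage from ~4–6 patches.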

CLC-0 E166G mutant = molecular target: T2, CLC-0 E166G mutant (Torpedo marmorata, UniProt P21564, C212S/E166G); assay type: cell-based; conditions: read-out: Apparent affinity (K1/2)
T2 sequence (P21564 1-805 E166G/C212S): T1 sequence (P21564 1-805 E166Q/C212S) with Q166G
Method in brief: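 CLC-0 mutants in the C212S background were transfected into HEK293 cells with lipofectamine and recorded 1–3 d later as excised inside-out patches. Both sides held 130 mM NaCl, 5 mM MgCl2, 10 mM HEPES and 1 mM EGTA, pH 7.4. CPA was perfused continuously onto the cytoplasmic face. Steady-state current over the last 10 ms was normalized to bracketing blocker-free controls and fitted to a Langmuir function for K1/2. Values are mean ± SEM of ~4–6 patches.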

[1] = read-out: Apparent affinity (K1/2), −60 mV
[2] = read-out: Apparent affinity (K1/2), −80 mV
[3] = read-out: Apparent affinity (K1/2), −100 mV
[4] = read-out: Apparent affinity (K1/2), −120 mV
[5] = read-out: Apparent affinity (K1/2), −140 mV
[6] = read-out: Apparent affinity (K1/2), −160 mV

Structure (SMILES)	inhibition of current (CLC-0 E166Q mutant; 300 μM CPA, −160 mV) [%]	IC50 (CLC-0 E166Q mutant; [1]) [µM]	IC50 (CLC-0 E166Q mutant; [2]) [µM]	IC50 (CLC-0 E166Q mutant; [3]) [µM]	IC50 (CLC-0 E166Q mutant; [4]) [µM]	IC50 (CLC-0 E166Q mutant; [5]) [µM]	IC50 (CLC-0 E166Q mutant; [6]) [µM]	IC50 (CLC-0 E166G mutant; −40 mV) [µM]	IC50 (CLC-0 E166G mutant; −60 mV) [µM]	IC50 (CLC-0 E166G mutant; −80 mV) [µM]	IC50 (CLC-0 E166G mutant; −100 mV) [µM]	IC50 (CLC-0 E166G mutant; −120 mV) [µM]	IC50 (CLC-0 E166G mutant; −140 mV) [µM]	IC50 (CLC-0 E166G mutant; −160 mV) [µM]	IC50 (CLC-0 E166Q mutant; read-out: Apparent affinity (K1/2), −40 mV) [µM]	IC50 (CLC-0 E166Q mutant; read-out: K1/2, Fig. 10 D) [µM]
O=C(O)COc1ccc(Cl)cc1 [CPA, p-chlorophenoxy acetate]	< 10	19700 ± 900	14000 ± 700	9710 ± 480	6840 ± 310	4710 ± 150	3340 ± 80	300 ± 20	180 ± 10	140 ± 10	150 ± 10	180 ± 20	240 ± 30	320 ± 30		
CCCCCCCC(=O)O [octanoate]		11400 ± 690	6940 ± 360	4210 ± 240	2530 ± 160	1450 ± 100	880 ± 90	225 ± 13	127 ± 8	85 ± 6	75 ± 6	82 ± 8	115 ± 14	175 ± 19	17800 ± 1500	~1000
